The values below come from ChEMBL document CHEMBL1938301, “Cyclohexane 1,3-diones and their inhibition of mutant SOD1-dependent protein aggregation and toxicity in PC12 cells” (Bioorg Med Chem, 2012).

One assay relates to PC-12. Briefly: Inhibition of SOD1 G93A mutant protein aggregation-mediated cytotoxicity in rat PC12 cells expressing yellow fluorescent protein assessed as increase in cell viability relative to radicicol. Type of assay: cell-based. Also noted: concentration or dose not given beside the values. Summed up:
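PC12 cells expressing G93A SOD1-YFP; MG132 proteasome inhibition induces cytotoxic mutant SOD1 aggregates. Cell survival measured as protection read-out; efficacy expressed relative to radicicol positive control.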

Assay [1] is described as follows: Inhibition of SOD1 G93A mutant protein aggregation-mediated cytotoxicity in rat PC12 cells expressing yellow fluorescent protein assessed as increase in cell viability. Format: cell-based. The settings on record: PC-12.

Where only a bound is given, the exact number is not on record here.

For the molecule `O=C1CC(=O)CC(c2ccc(OCCOc3ccccc3)cc2)C1`, in the assay on PC-12, the Efficacy came out at 100%. In addition, the EC50 (commonly the midpoint of the concentration-response curve) in assay [1] was 1560 nM.
As to `CCOc1cccc(C2CC(=O)CC(=O)C2)c1OCC`, in the assay with PC-12, the Efficacy amounted to 100%. Also, in assay [1], the EC50 stood at 3990 nM.
`O=C1CC(=O)CC(CC(c2ccccc2)c2ccccc2)C1`: the Efficacy in the assay with PC-12 was 100%. Besides, the EC50 in assay [1] worked out at 3430 nM.
For `O=C1CC(=O)CC(c2cc(-c3ccccc3)cc(-c3ccccc3)c2)C1`, in that order: 100% and 2530 nM.
As for `Cc1cc(C)cc(CC2CC(=O)CC(=O)C2)c1`, the Efficacy in the assay with PC-12 was 100%. Moreover, the EC50 in assay [1] was found to be 900 nM.
For `O=C1CC(=O)CC(c2cc(Cl)cc(-c3ccccc3)c2)C1`, in that order: 100% and 1100 nM.
As to `Cc1cc(C)cc(C2CC(=O)CC(=O)C2)c1`, in the assay with PC-12, the Efficacy worked out at 100%. Also, the EC50 in assay [1] came to 2400 nM.
For `Cc1cc(C)c(C2CC(=O)CC(=O)C2)c(C)c1`, in the assay on PC-12, the Efficacy was determined as 100%. Moreover, the concentration giving a half-maximal response (EC50) in assay [1] is greater than 32000 nM.
For `O=C1CC(=O)CC(c2ccc(Oc3ccc(F)cc3)cc2)C1`, in the assay on PC-12, the Efficacy was 100%. Also, the concentration giving a half-maximal response (EC50) in assay [1] amounted to 2370 nM.
Regarding `O=C1CC(=O)CC([C@@H]2C[C@H]2c2ccccc2)C1`, the Efficacy in the assay with PC-12 was 100%. In addition, the EC50 in assay [1] turned out to be 2650 nM.
For `CCn1c2ccccc2c2cc(C3CC(=O)CC(=O)C3)ccc21`, in that order: 100% and 3090 nM.
Take `O=C1CC(=O)CC(c2ccccc2Br)C1`: the Efficacy in the assay with PC-12 came to 100%. In assay [1], the concentration for a half-maximal effect (EC50) is greater than 32000 nM.
Consider `O=C1CC(=O)CC([C@@H]2C[C@H]2c2cc(C(F)(F)F)cc(C(F)(F)F)c2)C1` (racemic), for which the Efficacy in the assay with PC-12 was determined as 100%. Moreover, the concentration giving a half-maximal response (EC50) in assay [1] was determined as 700 nM.
For `O=C1CC(=O)CC(c2cccc(Oc3cc(Cl)cc(Cl)c3)c2)C1`, in that order: 100% and 6660 nM.
For `O=C1CC(=O)CC(c2c(Cl)cc(Cl)cc2Cl)C1`, in that order: 100% and 7010 nM.
On to `Cc1cccc(C2CC(=O)CC(=O)C2)c1C`, for which the Efficacy with PC-12 was 100%. Besides, the EC50 in assay [1] is 2390 nM.
In the case of `O=C1CC(=O)CC(c2ccc(Cl)cc2Cl)C1`, the Efficacy in the assay with PC-12 stood at 100%. For the same molecule, in assay [1], the EC50 is 4570 nM.
As to `O=C1CC(=O)CC(Cc2ccccc2)C1`, the Efficacy with PC-12 is 100%. Further, the concentration giving a half-maximal response (EC50) in assay [1] was 1820 nM.
For `CCc1ccc(C2CC(=O)CC(=O)C2)cc1`, in that order: 100% and 2220 nM.
For `O=C1CC(=O)CC(COc2cc(C(F)(F)F)cc(C(F)(F)F)c2)C1`, in the assay on PC-12, the Efficacy was found to be 100%. For the same molecule, in assay [1], the EC50 was found to be 700 nM.
`O=C1CC(=O)CC(c2ccc(OCCCc3ccccc3)cc2)C1`: the Efficacy with PC-12 was 100%. Also, the EC50 in assay [1] turned out to be 1300 nM.
For `Cc1cccc(C2CC(=O)CC(=O)C2)c1`, in that order: 100% and 4810 nM.
Take `O=C1CC(=O)CC(c2ccc(-c3cccc(Cl)c3)o2)C1`: the Efficacy with PC-12 amounted to 100%. Besides, in assay [1], the EC50 came to 2710 nM.
For `O=C1CC(=O)CC(c2cccc(-c3cc(C(F)(F)F)cc(C(F)(F)F)c3)c2)C1`, in that order: 100% and 2150 nM.
Take `CC(C)c1ccc(C2CC(=O)CC(=O)C2)cc1`: the Efficacy in the assay with PC-12 amounted to 100%. Moreover, the EC50 in assay [1] stood at 4090 nM.
For the molecule `Cc1cccc(C)c1C1CC(=O)CC(=O)C1`, in the assay on PC-12, the Efficacy turned out to be 100%. The half-maximal effective concentration (EC50) in assay [1] was 2700 nM.
For `O=C1CC(=O)CC(c2ccc(C(F)(F)F)cc2)C1`, in that order: 100% and 8300 nM.
In the case of `O=C1CC(=O)CC(c2cccc(Cl)c2)C1`, in the assay with PC-12, the Efficacy is 100%. Moreover, the EC50 in assay [1] was found to be 6520 nM.
Turning to `O=C1CC(=O)CC(c2ccc3ccccc3c2)C1`, the Efficacy in the assay with PC-12 amounted to 100%. Further, the 50% effective concentration (EC50) in assay [1] amounted to 6210 nM.
Turning to `CCCCCc1ccc(C2CC(=O)CC(=O)C2)cc1`, the Efficacy with PC-12 is 100%. The 50% effective concentration (EC50) in assay [1] was 2010 nM.
Consider `O=C1CC(=O)CC(c2cc(-c3ccccc3)cc(C(F)(F)F)c2)C1`, for which the Efficacy with PC-12 stood at 100%. In assay [1], the EC50 came out at 730 nM.
For `O=C1CC(=O)CC(COc2ccccc2)C1`, in that order: 100% and greater than 32000 nM.
Regarding `CC1(COc2ccccc2)CC(=O)CC(=O)C1`, in the assay on PC-12, the Efficacy was 100%. Also, the EC50 in assay [1] was 6280 nM.
Regarding `O=C1CC(=O)CC(c2ccc(F)cc2F)C1`, the Efficacy in the assay on PC-12 stood at 100%. Moreover, the concentration for a half-maximal effect (EC50) in assay [1] is greater than 32000 nM.
For `O=C1CC(=O)CC(c2ccoc2)C1`, in that order: 100% and greater than 32000 nM.
Take `O=C1CC(=O)CC(c2ccc(C(F)(F)F)cc2C(F)(F)F)C1`: the Efficacy in the assay with PC-12 turned out to be 100%. Further, the EC50 in assay [1] amounted to 2560 nM.
For `CCc1ccccc1C1CC(=O)CC(=O)C1`, in that order: 100% and 3160 nM.
`O=C1CC(=O)CC(c2ccccc2F)C1`: the Efficacy with PC-12 turned out to be 100%. In assay [1], the EC50 was greater than 32000 nM.
For `CCOc1ccc(C2CC(=O)CC(=O)C2)c(OCC)c1`, in that order: 100% and 1490 nM.
For `O=C1CC(=O)CC(c2cccc(-c3cc(F)cc(F)c3)c2)C1`, in that order: 100% and 1240 nM.
On to `O=C1CC(=O)CC(c2ccccc2Cl)C1`, for which the Efficacy in the assay with PC-12 was 100%. For the same molecule, in assay [1], the EC50 is greater than 32000 nM.
Take `O=C1CC(=O)CC(c2cccc(-c3ccccc3)c2)C1`: in the assay with PC-12, the Efficacy came out at 100%. For the same molecule, the EC50 in assay [1] was 1230 nM.
For `O=C1CC(=O)CC(c2ccc(Oc3ccc(Cl)cc3)cc2)C1`, in that order: 100% and 2880 nM.
Consider `O=C1CC(=O)CC(c2cc(F)cc(F)c2)C1`, for which the Efficacy in the assay on PC-12 stood at 100%. Moreover, the EC50 in assay [1] stood at 8200 nM.
For `CSc1ccc(C2CC(=O)CC(=O)C2)cc1`, in that order: 100% and greater than 32000 nM.
For `CC(C)c1cccc(C2CC(=O)CC(=O)C2)c1`, in that order: 100% and 1580 nM.
For the molecule `CC(C)(C)OC(=O)N1CCN(c2ccc(C3CC(=O)CC(=O)C3)cc2)CC1`, in the assay on PC-12, the Efficacy was 100%. Further, the half-maximal effective concentration (EC50) in assay [1] was determined as 8290 nM.
`O=C1CC(=O)CC(c2cccc(Oc3ccc(Cl)cc3)c2)C1`: in the assay with PC-12, the Efficacy is 100%. In addition, the concentration for a half-maximal effect (EC50) in assay [1] worked out at 2180 nM.
As to `O=C1CC(=O)CC(c2ccc(OCc3ccccc3)cc2)C1`, in the assay on PC-12, the Efficacy was 100%. Further, in assay [1], the half-maximal effective concentration (EC50) is greater than 32000 nM.
Consider `CC1(COc2cc(C(F)(F)F)cc(C(F)(F)F)c2)CC(=O)CC(=O)C1`, for which, in the assay with PC-12, the Efficacy came out at 100%. Besides, in assay [1], the concentration giving a half-maximal response (EC50) was 700 nM.
On to `CCCc1ccc(C2CC(=O)CC(=O)C2)cc1`, for which the Efficacy in the assay with PC-12 was 100%. Besides, the EC50 in assay [1] was determined as 2220 nM.
As for `O=C1CC(=O)CC(c2ccccc2Oc2ccc(F)cc2)C1`, in the assay on PC-12, the Efficacy is 100%. The concentration for a half-maximal effect (EC50) in assay [1] is 1160 nM.
For `O=C1CC(=O)CC(c2cc(-c3ccc(F)cc3)cc(-c3ccc(F)cc3)c2)C1`, in that order: 100% and 3070 nM.
For the molecule `O=C1CC(=O)CC(c2cccc(OC(F)(F)F)c2)C1`, the Efficacy with PC-12 is 100%. Moreover, the EC50 in assay [1] came to 2040 nM.
As for `CCCCc1ccc(C2CC(=O)CC(=O)C2)cc1`, the Efficacy in the assay on PC-12 worked out at 100%. For the same molecule, in assay [1], the half-maximal effective concentration (EC50) is 2710 nM.
For `O=C1CC(=O)CC(c2cc(Cl)cc(Cl)c2)C1`, the Efficacy with PC-12 stood at 100%. In assay [1], the EC50 came out at 2350 nM.
As to `CC(C)(C)c1ccc(C2CC(=O)CC(=O)C2)cc1`, the Efficacy in the assay with PC-12 is 100%. Also, in assay [1], the EC50 is 9930 nM.
With `Cc1ccccc1C1CC(=O)CC(=O)C1`, the Efficacy in the assay on PC-12 is 100%. Moreover, the EC50 in assay [1] came out at 3390 nM.
Take `O=C1CC(=O)CC(c2c(F)cccc2F)C1`: in the assay on PC-12, the Efficacy worked out at 100%. In addition, the EC50 in assay [1] is greater than 32000 nM.
Regarding `O=C1CC(=O)CC(c2cc(-c3cccc(Cl)c3)cc(C(F)(F)F)c2)C1`, the Efficacy in the assay on PC-12 is 100%. Also, the concentration for a half-maximal effect (EC50) in assay [1] turned out to be 1560 nM.
As for `O=C1CC(=O)CC(c2cccc(Br)c2)C1`, in the assay on PC-12, the Efficacy is 100%. The EC50 in assay [1] stood at 28700 nM.
For the molecule `O=C1CC(=O)CC(c2c(Cl)cccc2Cl)C1`, the Efficacy with PC-12 amounted to 100%. The EC50 in assay [1] came to 24300 nM.
For `O=C1CC(=O)CC(c2ccccc2C(F)(F)F)C1`, in that order: 100% and 3200 nM.
With `O=C1CC(=O)CC(c2cccc(-c3ccc(Cl)cc3)c2)C1`, the Efficacy in the assay with PC-12 was 100%. Further, the EC50 in assay [1] stood at 3510 nM.
Turning to `O=C1CC(=O)CC(c2cccc(C(F)(F)F)c2)C1`, in the assay with PC-12, the Efficacy was determined as 100%. In addition, in assay [1], the concentration giving a half-maximal response (EC50) was 3330 nM.
Consider `O=C1CC(=O)CC(c2ccc(Oc3cccc(Cl)c3)cc2)C1`, for which the Efficacy with PC-12 was 100%. Moreover, in assay [1], the concentration for a half-maximal effect (EC50) came out at 3600 nM.
For the molecule `COc1cc(OC)cc(C2CC(=O)CC(=O)C2)c1`, the Efficacy with PC-12 came out at 100%. In addition, the half-maximal effective concentration (EC50) in assay [1] came to 5200 nM.
Take `CC(Oc1cc(Cl)cc(Cl)c1)C1CC(=O)CC(=O)C1` (racemic): in the assay with PC-12, the Efficacy stood at 100%. In addition, in assay [1], the concentration giving a half-maximal response (EC50) came out at 1410 nM.
Regarding `CC(c1ccccc1)C1CC(=O)CC(=O)C1` (racemic), the Efficacy with PC-12 is 100%. For the same molecule, the EC50 in assay [1] is 5850 nM.
